# High-throughput results: PubChem BioAssay, Broad Institute
# Most compounds without a hit are left out; they make up all but 1.5% or so of the library.
# CaV13 ICDI inh: Primary screen for inhibitors of IQ motif and Ca2+-dependent inactivation inhibitor domain binding in CACNA1D, Förster resonance energy transfer in living cells, … | HEK cells, CFP/YFP FRET ICDI-IQ, plate reader, 10 min; percent FRET-ratio fall versus neutral wells | inhibition, % at 12.3 µM | 340,000 compounds, 0.098% hits;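 active means mean replicate inhibition of at least 30% and at least 1% of replicates passing that level; inconclusive means only one of the two criteria is met; inactive means neither criterion is met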;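 further: 0% = median of the neutral control wells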
# LANA-H2B inh: blocks KSHV LANA binding to histone H2A/H2B; AID 2629; 320,000 compounds, 0.6% hits; inhibition, % (no concentration beside the values); cell-free LANA-H2A/H2B peptide, fluorescence polarization; in the data active means inhibition mostly above about 10%, no sharp cut-off; inactive means mostly below about 6.7%
# Target sequence (Q9QR71 whole entry, looked up): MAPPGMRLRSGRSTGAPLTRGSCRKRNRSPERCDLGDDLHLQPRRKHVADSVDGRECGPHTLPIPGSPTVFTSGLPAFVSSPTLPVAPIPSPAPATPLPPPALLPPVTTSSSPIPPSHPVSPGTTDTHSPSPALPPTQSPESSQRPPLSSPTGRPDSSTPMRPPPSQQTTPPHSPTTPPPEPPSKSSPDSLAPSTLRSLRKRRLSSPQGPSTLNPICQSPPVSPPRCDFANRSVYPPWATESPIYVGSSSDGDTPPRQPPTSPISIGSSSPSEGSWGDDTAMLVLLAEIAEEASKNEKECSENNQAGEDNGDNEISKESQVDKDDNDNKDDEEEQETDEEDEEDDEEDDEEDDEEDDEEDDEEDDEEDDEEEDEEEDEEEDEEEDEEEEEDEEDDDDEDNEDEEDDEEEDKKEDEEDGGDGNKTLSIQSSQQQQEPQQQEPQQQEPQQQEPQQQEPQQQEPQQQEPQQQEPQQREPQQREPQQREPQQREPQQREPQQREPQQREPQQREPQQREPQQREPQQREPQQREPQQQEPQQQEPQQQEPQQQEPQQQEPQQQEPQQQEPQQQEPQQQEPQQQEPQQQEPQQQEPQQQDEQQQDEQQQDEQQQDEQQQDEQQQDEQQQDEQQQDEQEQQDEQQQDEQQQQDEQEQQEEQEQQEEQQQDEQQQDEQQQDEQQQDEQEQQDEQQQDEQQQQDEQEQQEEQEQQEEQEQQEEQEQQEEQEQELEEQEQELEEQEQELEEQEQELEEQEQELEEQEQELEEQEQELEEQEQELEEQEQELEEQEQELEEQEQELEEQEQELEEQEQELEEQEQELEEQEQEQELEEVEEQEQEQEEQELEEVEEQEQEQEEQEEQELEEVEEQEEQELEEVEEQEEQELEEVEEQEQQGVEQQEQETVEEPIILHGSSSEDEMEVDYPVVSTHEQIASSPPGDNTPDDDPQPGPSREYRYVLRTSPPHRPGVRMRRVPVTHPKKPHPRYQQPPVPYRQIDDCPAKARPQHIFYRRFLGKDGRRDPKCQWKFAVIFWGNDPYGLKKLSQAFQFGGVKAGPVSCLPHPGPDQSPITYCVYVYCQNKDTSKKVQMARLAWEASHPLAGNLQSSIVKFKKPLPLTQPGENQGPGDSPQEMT
# LANA DNA inh: KSHV C-LANA DNA binding inhibition | MBP-C-LANA/FAM-LBS DNA binding, fluorescence polarization | inhibition, % at 9 µM | 340,000 compounds, 0.078% hits;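 active means highest replicate inhibition at or above 60% at 9 µM, even if other replicates fall short; inactive means all replicates below 60% inhibition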;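 further: 0% = neutral control wells and 100% = 4 µM acridine orange control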
# CAL PDZ FP-1: inhibitors of human CAL PDZ peptide binding; Q9HD26; inhibition, % at 24.9 µM; purified CAL PDZ, TMR-peptide fluorescence polarization, 1 h; 300,000 compounds, 0.92% hits;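 active means mean inhibition of at least 30% with at least half of replicates also reaching 30%; inconclusive means no clear call, values can overlap the other calls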;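 further: 0% = DMSO neutral control and 100% = excess unlabeled competitor peptide PRC23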
# CAL PDZ FP-2: human CAL PDZ-peptide interaction inhibition. Q9HD26. purified CAL PDZ, TMR-peptide fluorescence polarization, 1 h. inhibition, % at 20 µM. 330,000 compounds, 0.02% hits;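 active means highest replicate inhibition of at least 40%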;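 further: plate controls were DMSO neutral control wells for no effect and unlabeled competitor peptide control wells for full effect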
#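 Test system: purified CerCALP PDZ construct; Compound dosing: one concentration, 20 µM compound; Also added: TMR-labelled reporter peptide T*-PRC34 bound in PDZ groove; Read-out: inhibition from polarization loss; Controls: unlabelled peptide and DMSO controls; Signal: FP readout, S and P plane fluorescence; Incubation: 1 h at RT.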
# Keap1-Nrf2 PPI: disrupts human Keap1 binding to Nrf2 peptide; Q14145; Keap1 Kelch-Nrf2 peptide fluorescence polarization, 1536-well; inhibition, % at 9.4 µM; 340,000 compounds, 0.15% hits; in the data active means inhibition above about 12%; inconclusive means no clear call, values can overlap the other calls; inactive means below about 7.3%;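 further: human Keap1 Kelch domain with fluorescein labeled Nrf2 9mer peptide probe; 0% = neutral control wells and 100% = peptide positive control; higher means more block of Keap1 binding to Nrf2 peptide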
# * hit, by the source's call; ? = inconclusive; . = not tested or not shown.
SMILES,CaV13 ICDI inh,LANA-H2B inh,LANA DNA inh,CAL PDZ FP-1,CAL PDZ FP-2,Keap1-Nrf2 PPI
CC1CCCCN1S(=O)(=O)c1cc2c(=O)nc3ccccn3c2cc1Cl (centres undefined),-6.4,.,.,.,.,.
COc1ccc(NC2CCCN(C(=O)CCOc3ccccc3)C2)cc1 (centres undefined),-2.9,-1.6,0.1,-4.6,-0.8,0.2
O=S(=O)(Nc1ccc(-c2nc3cccnc3s2)cc1)c1cccs1,-2.7,1.9,-1.5,-5.8,-0.2,1.2
COc1cc(C2C=C(c3cccs3)Nc3ncnn32)cc(OC)c1OC (centres undefined),.,.,120.8*,33.2*,1.1,87.7*
O=C(Cn1cc(C(=O)C2CC2)c2ccccc21)Nc1ccc(F)cc1,-2.6,-3.8,1.0,-0.1,-2.0,-4.8
O=C(O)c1ccc(-c2ccc(/C=C3\NC(=O)N(Cc4ccc(Cl)cc4)C3=O)o2)cc1,47.9*,.,4.8,-0.6,-1.4,-3.5
Cc1ccccc1NC(=O)N1CCC(C(=O)c2ccc(F)cc2)CC1,10.3,-3.8,0.8,-0.2,6.2,-5.3
O=C(CN1CCCc2ccccc21)NC(=O)NC1CCCCC1,-18.3,0.8,-2.0,82.3*,-0.8,-1.9
O=C(NCc1nnc(SCC(=O)N2CCCC2)o1)c1c(F)cccc1Cl,-4.4,-0.1,-1.2,-4.2,-2.9,-0.6
CNc1nc(-c2ccc(S(=O)(=O)N3CCCCC3)cc2)cs1,-7.6,15.4*,1.6,.,-0.4,0.7
CCOC(=O)C1=C(C)N(C)C(=S)NC1c1cc(OC)ccc1OC (centres undefined),-4.2,7.0,-2.5,-5.7,.,-1.2
COc1ccccc1CNc1ccc2c(c1)OC[C@H](CC(C)C)NS2(=O)=O,-4.0,.,.,.,.,.
Cc1nc(/C(N)=N/OC(=O)c2cccc(Cl)c2)c(C(F)(F)F)o1,-4.4,4.0,-0.1,.,-2.2,-2.1
COCc1[nH]nc2c1C(c1ccc3c(c1)OCO3)N(c1ccc(OC)cc1)C2=O (centres undefined),-4.5,.,.,.,.,.
CCCCC(C(=O)OCC)C(N)Cc1ccc(F)cc1 (centres undefined),-5.4,20.5*,1.1,-0.4,-1.7,-5.1
CC(C)CCn1c(CN2CC(C)OC(C)C2)nc2c1c(=O)n(C)c(=O)n2C (centres undefined),37.2*,-1.4,0.0,.,-1.0,-3.0
CC1CCCN(Cc2nc3c(c(=O)n(C)c(=O)n3C)n2CC(N)=O)C1 (centres undefined),-3.6,13.5*,0.2,.,0.6,-0.9
Cc1ccc(N2CCN(C(=O)C(=O)c3cccc(Br)c3)CC2)cc1,-3.1,.,.,.,.,.
CN(C)CCN(Cc1ccccc1)C(=O)c1[nH]c(C(F)(F)F)nc1-c1ccccc1,-9.4,.,.,.,.,.
Clc1ccc(OCCCc2nc(-c3ccncc3)no2)c(Cl)c1,-4.0,-1.8,1.8,33.4*,.,4.1
CCOC(=O)C1(Cc2ccc(OC)cc2)CCN(C(=O)CCc2cnccn2)CC1,-16.0,1.9,1.9,76.5*,0.2,1.1
Cc1ccc(S(=O)(=O)N2CCOCC2)cc1NC(=O)COC(=O)c1ccc(OCc2c(C)noc2C)cc1,-17.8,1.2,0.1,4.4,-1.1,1.0
O=[N+]([O-])c1ccc(NN=Cc2ccc(O)cc2O)nc1,-24.0,.,-1.4,47.8*,3.3,-7.9
COC(=O)c1c(-c2ccc(OC)cc2)c2c(c3c4cc(OC)ccc4n(S(=O)(=O)c4ccc(C)cc4)c13)C(=O)N(C)C2,-5.0,.,.,.,.,.
COc1ccc(-c2nn(-c3ccccc3)cc2/C=N/NS(=O)(=O)c2ccccc2)cc1,.,10.2*,7.7,-7.1,.,-1.9
SMILES,CaV13 ICDI inh,LANA-H2B inh,LANA DNA inh,CAL PDZ FP-1,CAL PDZ FP-2,Keap1-Nrf2 PPI
CCn1nc(C)c(CN2CCC(Oc3ccc(C(=O)N4CCCC4)cc3)CC2)c1C,-5.4,4.7,-0.3,51.0*,-1.3,-0.4
CC(C)OCCCNC(=O)C(NS(=O)(=O)c1ccc2c(c1)c(=O)n(C)c(=O)n2C)c1ccccc1 (centres undefined),.,0.0,.,.,.,.
COc1cccc(CNC(=O)[C@H]2CCCN2C(=O)[C@H]2CCCN2C(=O)c2ccc(F)c(C(F)(F)F)c2)c1,-9.9,.,.,.,.,.
CC(=O)Nc1ccc(N(C(=O)c2ccco2)C(C(=O)NC2CCCCC2)c2ccccc2)cc1 (centres undefined),-5.1,10.0*,-0.9,-4.7,0.1,-3.6
CCCOC(=O)CN1C(=O)c2ccccc2C1=O,.,-6.2,-2.1,-2.7,-2.8,-4.2
Brc1ccc(CN2CCCc3nc(-c4ccccc4)ccc32)cc1,-11.3,.,.,.,.,.
NC(=S)c1cc2ccc(O)cc2oc1=O,12.9,.,0.6,-2.0,-1.2,-10.9
CN(CCOc1ccccc1)C(=O)c1cc([N+](=O)[O-])ccc1N1CCOCC1,-6.8,.,-0.7,33.0*,-0.7,-3.4
O=C(C1CCC(=O)N(C2CCCCCC2)C1)N1CCN(c2ccccc2Cl)CC1 (centres undefined),-7.8,-5.4,0.0,-2.5,-2.9,-2.5
O=[N+]([O-])c1ccc(-c2nc(Nc3cccc(O)c3)c3ccccc3n2)cc1,-4.4,-4.3,1.0,78.5*,.,2.8
N#CC(=C=[N-])/C=C(\C(=O)c1ccccc1)[n+]1ccccc1,-2.7,20.7*,-11.4,.,-0.1,1.0
CC(C)c1ccc(NC(=O)c2cc(Br)ccc2Br)cc1,-6.0,2.5,-2.3,36.8*,-0.3,-2.7
CCCC[n+]1c(C)sc2ccc(C)cc21,-14.8,3.2,2.2,-1.9,-4.4,-8.8
CC1=C[C@@H]2[C@H]3C(=O)N(Cc4ccccc4)C(=O)[C@H]3[C@@H]1[C@@H]1O[C@@]3(C(=O)N(C)c4ccccc43)C3=C(CCCC3=O)N21,-10.8,.,.,.,.,.
C=CCNC(=S)NNC(=O)c1cccc(Br)c1,-3.2,3.0,0.9,-5.9,-0.9,-4.5
CC(C)C(C)(C#N)NC(=O)CSc1nnc(-c2ccncc2)n1Cc1ccccc1 (centres undefined),-4.0,-5.6,1.4,35.1*,-1.3,-3.7
CC(=O)c1ccc2c(c1)C1C=CCC1C(c1ccncc1)N2 (centres undefined),.,-6.5,2.9,0.1,0.4,-5.6
Nc1ncnc2c1ncn2[C@@H]1O[C@H](C(=O)N[C@@H](CCc2ccccc2)C(=O)N2CCN(CC(=O)N3CCCC3)CC2)[C@@H](O)[C@H]1O,-9.7,.,.,.,.,.
CCCCCCCCCC(=O)N/N=C/c1ccc(C)s1,-5.0,1.6,-0.5,49.4*,16.7,1.5
CCN=C1NC(c2ccc(F)cc2)C(C(=O)OC)=C(C)N1Cc1cccc(C(F)(F)F)c1 (centres undefined),-2.9,.,.,.,.,.
Cc1ccc(-c2nn(CC(=O)NCc3cc(-c4nn(C)c(=O)c5ccccc45)ccc3C)c(=O)c3ccccc23)cc1,-3.6,-0.1,1.2,39.9*,.,-4.4
Oc1cccc(N2CCN(c3cccc(O)c3)CC2)c1,-4.3,.,.,.,.,.
COc1ccc(-c2cc(C(F)(F)F)n3nc(C(=O)N(C)Cc4ccccc4)cc3n2)cc1OC,-2.3,18.2*,0.5,-0.9,0.1,-1.8
Cc1nc2ccc(S(=O)(=O)Nc3ccc(-c4nc5cccnc5s4)cc3)cc2s1,139.2*,-1.0,0.2,6.4,-0.4,-2.9
